# Results of several laboratories.
# Target: Tyrosine-protein kinase FRK (FRK, Homo sapiens, UniProt P42685)
SMILES,effect on,mode,technique,concentration,quantity,result
N#CCCc1ccc2c(c1)-c1[nH]c3ccc([N+](=O)[O-])cc3c1CC(=O)N2,cell-free assay,,,0.5 µM,remaining signal,92.7%
C[C@@H]1CN(c2cc(-c3n[nH]c4ccc(OC5(C)CC5)cc34)ncn2)C[C@H](C)O1,cell-free assay,,competition with immobilised ligand,0.1 µM,remaining binding,100%
Cc1ccc(C(=O)NCc2ccsc2)cc1C#Cc1cn(C(C)C)c2ncnc(N)c12,enzyme activity,inhibitor,,1 µM,activity vs control,2%
COc1cc(-c2cn(C3CCc4c(F)cccc4N(CC(F)(F)F)C3=O)nn2)ccc1-n1cnc(C)c1 (stereo not shown),cell-free assay,,competition with immobilised ligand,1 µM,remaining binding,100%
O=C(Nc1cnn(-c2csc(C(=O)NC3COC3)c2)c1)Nc1c(F)cccc1Cl,enzyme activity,inhibitor,,5 µM,remaining activity,95.6%
COc1cc2c(Nc3ccc(Br)cc3F)ncnc2cc1OCC1CCN(C)CC1,cell-free assay,,,0.5 µM,remaining signal,79.5%
COc1cc2ncnc(Nc3ccc(Oc4ccccc4)cc3C)c2cc1OC,enzyme activity,inhibitor,,1 µM,inhibition,63%
COc1cc(Cl)c(C(=O)N[C@@H](CN[C@H]2CC[C@@H](N)CC2)Cc2ccc(C#N)cc2)cc1-c1ccc(CN[C@H](C)c2ccc(C)cc2)o1,enzyme activity,inhibitor,,1 µM,remaining activity,99%
Cc1cc(NC(=O)c2cccc3cc(-c4cccc5[nH]nc(N)c45)ccc23)ccc1F,enzyme activity,inhibitor,,0.1 µM,activity vs control,67%
Cc1cnc(NC2CCOCC2)nc1-n1cnc(C(=O)NC(CN)c2cc(F)cc(Cl)c2)c1 (stereo not shown),enzyme activity,inhibitor,radiometric,1 µM,remaining activity,98%
O=C1CCc2cc(Nc3cc(OC4CCOCC4)c([N+](=O)[O-])cc3Cl)ccc2N1,cell-free assay,,competition with immobilised ligand,1 µM,remaining binding,73%
CC(C)(C)c1nc2c(s1)c1nc(N)ncc1c1ccc(NS(=O)(=O)c3c(F)cccc3F)c(F)c12,enzyme activity,inhibitor,radiometric,1 µM,remaining activity,103%
O=c1cc(-c2cccc3c2Sc2ccccc2S3)oc(N2CCOCC2)c1,enzyme activity,inhibitor,,0.5 µM,remaining activity,99.5%
CC1=C(C#N)[C@@H](c2ccc3[nH]nc(C)c3c2)C(C#N)=C(c2ccc(Cl)cc2)N1,cell-free assay,,competition with immobilised ligand,1 µM,remaining binding,100%
CCN(CC)CCNC(=O)c1c(C)[nH]c(/C=C2\C(=O)Nc3ccc(Cl)cc32)c1C,enzyme activity,inhibitor,,0.5 µM,remaining activity,59.3%
Cc1c(C(=O)O)cc(-c2ccc(C3CCNCC3)cc2)c2ccc(-c3ccc(C(F)(F)F)cc3)cc12,cell-free assay,,competition with immobilised ligand,1 µM,remaining binding,100%
Nc1ncnc2occ(-c3ccc(NC(=O)Nc4cc(C(F)(F)F)ccc4F)cc3)c12,cell-free assay,inhibitor,,20 µM,remaining signal,0.15%
CCN(CC)CCNC(=O)c1c(C)[nH]c(/C=C2\C(=O)Nc3ccc(F)cc32)c1C,enzyme activity,inhibitor,,0.3 µM,inhibition,47%
CCCOc1ccc([C@@H]2[C@@H](C(=O)O)[C@H](c3ccc4c(c3)OCO4)CN2CC(=O)Nc2c(CC)cccc2CC)cc1,cell-free assay,,competition with immobilised ligand,1 µM,remaining binding,89%
Cc1sc(C(=O)NC2COC2)cc1-n1cc(NC(=O)Nc2c(F)cccc2Cl)cn1,enzyme activity,inhibitor,,10 µM,remaining activity,87.3%
C[C@H](NC(=O)c1cnc2n1[C@](C)(Cc1ccc(C#N)cc1)C(=O)N2c1cc(Cl)c(F)c(Cl)c1)C(=O)NC1(c2ccccn2)CC1,cell-free assay,,competition with immobilised ligand,1 µM,remaining binding,68%
c1nc2c(Nc3ccc4c(c3)OCCO4)nc(Nc3ccc4c(c3)OCCO4)nc2[nH]1,enzyme activity,inhibitor,,10 µM,activity vs control,22%
